Data set [1] addresses T1, Oxysterols receptor LXR-alpha (Homo sapiens, UniProt Q13133).
T1 sequence (Q13133 whole entry): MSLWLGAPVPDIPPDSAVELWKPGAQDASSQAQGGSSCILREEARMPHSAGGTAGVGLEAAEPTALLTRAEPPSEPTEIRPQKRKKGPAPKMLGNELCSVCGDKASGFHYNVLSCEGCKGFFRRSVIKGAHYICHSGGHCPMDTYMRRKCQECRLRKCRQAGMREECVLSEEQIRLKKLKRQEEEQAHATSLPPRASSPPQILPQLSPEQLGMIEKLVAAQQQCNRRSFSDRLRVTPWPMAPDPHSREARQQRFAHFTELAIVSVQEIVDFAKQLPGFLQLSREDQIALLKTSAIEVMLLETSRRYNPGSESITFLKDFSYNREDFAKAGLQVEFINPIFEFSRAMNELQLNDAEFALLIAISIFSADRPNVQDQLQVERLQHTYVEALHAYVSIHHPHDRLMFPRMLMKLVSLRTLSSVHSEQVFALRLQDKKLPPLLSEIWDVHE
Nature of the data set: Agonist activity at GST-tagged LXRalpha-LBD (unknown origin) by LanthaScreen TR-FRET liver X receptor coactivator assay. The method in brief: (§1)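 Cofactor recruitment assay using the ligand binding domains of LXRβ or LXRα. The read-out was EC50 and Emax, with Emax relative to a full agonist control.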

Data set [2] has as its target T2, Oxysterols receptor LXR-beta (Homo sapiens, UniProt P55055).
T2 sequence (P55055 whole entry): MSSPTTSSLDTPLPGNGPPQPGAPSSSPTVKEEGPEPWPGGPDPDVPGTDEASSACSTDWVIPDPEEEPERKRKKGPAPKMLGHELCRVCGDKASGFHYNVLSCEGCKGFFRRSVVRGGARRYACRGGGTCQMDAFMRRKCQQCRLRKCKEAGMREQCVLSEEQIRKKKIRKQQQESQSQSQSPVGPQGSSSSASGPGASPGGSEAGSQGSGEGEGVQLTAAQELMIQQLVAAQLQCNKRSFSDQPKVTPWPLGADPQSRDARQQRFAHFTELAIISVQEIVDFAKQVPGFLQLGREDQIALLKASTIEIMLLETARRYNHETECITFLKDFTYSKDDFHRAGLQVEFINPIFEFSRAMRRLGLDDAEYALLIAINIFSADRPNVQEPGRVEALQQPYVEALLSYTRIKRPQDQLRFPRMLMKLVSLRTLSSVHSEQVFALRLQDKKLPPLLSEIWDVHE
Put plainly: Agonist activity at GST-tagged LXRbeta-LBD (unknown origin) by LanthaScreen TR-FRET liver X receptor coactivator assay. The method in brief: as §1
On the technique in general: In TR-FRET formats the signal depends on donor and acceptor labels being close together.

The target of data set [3] is T3, Oxysterols receptor LXR-beta (Homo sapiens) (UniProt P55055).
T3 sequence (whole entry): T2 sequence (P55055 whole entry)
Put plainly: (§2) Agonist activity at LXRbeta (unknown origin) expressed in human H4 cells co-expressing ABCA1 promoter measured after 48 hrs by cell-based transactivation assay.

Data set [4] has as its target T2, Oxysterols receptor LXR-beta. The description is as §2.
In data set [5] the target is T4, Oxysterols receptor LXR-alpha (Homo sapiens) (UniProt Q13133).
T4 sequence (whole entry): T1 sequence (Q13133 whole entry)
Nature of the data set: (§3) Agonist activity at LXRalpha (unknown origin) expressed in human HepG2 cells co-expressing ABCA1 promoter measured after 48 hrs by cell-based transactivation assay.

Data set [6] concerns the target T1, Oxysterols receptor LXR-alpha. Described as §3.
For data set [7], the target named is T3, Oxysterols receptor LXR-beta (Homo sapiens). Put plainly: Agonist activity at GST-tagged LXRbeta-LBD (unknown origin) by LanthaScreen TR-FRET liver X receptor coactivator assay relative to T1317. The method in brief:
as §1

The target in data set [8] is T4, Oxysterols receptor LXR-alpha (Homo sapiens). Put plainly: Agonist activity at GST-tagged LXRalpha-LBD (unknown origin) by LanthaScreen TR-FRET liver X receptor coactivator assay T1317. The method in brief: as §1
Data set [9] concerns Rhesus monkey. Nature of the data set: Increase in apoE level in CSF of rhesus monkey at 5 mg/kg, po administered for 2 weeks. The format is functional, organism-based. As to conditions: Macaca mulatta. The method in brief:
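Rhesus monkeys were dosed orally once daily for 2 weeks after randomisation on baseline lipids, liver enzymes and liver fat. CSF was taken by lumbar puncture at baseline and at trough after the last dose, and apoE was measured against baseline.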

Data set [10] relates to Rhesus monkey. Nature of the data set: Increase in apoE level in plasma of rhesus monkey at 5 mg/kg, po administered for 2 weeks. The conditions noted are these: Macaca mulatta. The format is functional, organism-based.
The subject of data set [11] is Rhesus monkey. Nature of the data set: Increase in hepatic fat content in rhesus monkey at 5 mg/kg, po qd for 2 weeks by magnetic resonance spectroscopic imaging method relative to vehicle control. The conditions noted are these: in vivo, 336 h. The format is ADME, organism-based, Macaca mulatta.
For another data set, the system named is Cynomolgus monkey. Nature of the data set: Increase in triglycerides level in cynomolgus monkey liver at >= 3 mg/kg, po qd administered for 2 weeks. The class given is ADME, organism-based, Macaca fascicularis. The conditions noted are these: in vivo, 336 h.
In data set [12] the test system is Mus musculus. Nature of the data set: Toxicity in Tg2576 transgenic mouse assessed as increase in plasma triglyceride level at 10 mg/kg, sc dosed for 3 weeks. The class given is organism-based. The conditions noted are these: in vivo, 504 h. In a few lines:
(§4)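 12-month-old Tg2576 mice were dosed subcutaneously for three weeks. Brain was assayed for ABCA1 protein, soluble apoE and DEA-soluble Aβ, and plasma and liver were assayed for triglycerides. Groups were compared with vehicle by ANOVA.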

Data set [13] has as its system Mus musculus. Put plainly: Toxicity in Tg2576 mouse assessed as increase in liver triglyceride level at 10 mg/kg, sc dosed for 3 weeks. The format is organism-based. As to conditions: in vivo, 504 h. In a few lines: as §4
The subject of data set [14] is Rhesus monkey. Put plainly: Increase in amyloid beta40 in CSF of rhesus monkey at 10 mg/kg, po administered for 2 weeks. The format is functional, Macaca mulatta.
Data set [15] deals with Rhesus monkey. Nature of the data set: Increase in amyloid beta40 in CSF of rhesus monkey at 5 mg/kg, po administered for 2 weeks. The format is functional, organism-based. As to conditions: Macaca mulatta.
For data set [16], the system named is Rhesus monkey. Put plainly: Increase in amyloid beta42 in CSF of rhesus monkey at 5 mg/kg, po administered for 2 weeks. The format is functional, organism-based. As to conditions: Macaca mulatta.
Data set [17] has as its system Rhesus monkey. Nature of the data set: Increase in amyloid beta42 in CSF of rhesus monkey at 10 mg/kg, po administered for 2 weeks. The class given is functional, Macaca mulatta.
Data set [18] in a line: Solubility of the compound at pH 2. The class given is physicochemical. The conditions noted are these: buffer.
Data set [19] relates to P-gp. Nature of the data set: Efflux ratio in MDCK cells expressing rat P-gp assessed as ratio of permeability across basolateral to apical side over apical to basolateral side. As to conditions: dog, MDCK-MDR1. The class given is ADME, cell-based, Canis lupus familiaris.
The test system of data set [20] is P-gp. Put plainly: Efflux ratio in MDCK cells expressing human P-gp assessed as ratio of permeability across basolateral to apical side over apical to basolateral side. As to conditions: dog, MDCK-MDR1. The class given is ADME, cell-based, Canis lupus familiaris.

We go through six compounds from ChEMBL document CHEMBL3808288, “Identification and in Vivo Evaluation of Liver X Receptor β-Selective Agonists for the Potential Treatment of Alzheimer's Disease” (J Med Chem, 2016).

For orientation: EC50 means the concentration that produces a half-maximal response. For orientation: Emax means the size of the effect at its maximum, as opposed to the concentration needed. Broadly, the solubility is the concentration that dissolves in the medium under given conditions. As usually defined, the efflux ratio is the permeability from basolateral to apical divided by that in the opposite direction, in the common usage.

Values after ≈ are worked out from the molar mass of the structure shown. Active and inactive are the calls of the source. The rule behind the calls is not given here.

In the case of `CN(C)C(=O)c1ccc(-c2cnc(N3CCN(C(=O)OC(C)(C)C)CC3)c(C#N)c2)cc1Cl`, the EC50 in data set [1] came to 1480 nM; in [2] it was 940 nM; in data set [4] it was 770 nM; in [6] it was 280 nM. The Emax in data set [3] is 103%; in data set [5], 40%; in data set [7], 106%; in data set [8] it was 50%.

With `CC(C)[C@](O)(C(=O)N1CCC(C2CCN(c3ccc(C(=O)N(C)C)c(Cl)c3)CC2)CC1)C(F)(F)F`, the maximum response (Emax) in [3] was 117%; in [5], 31%. Besides, the EC50 was found to be 840 nM in [4] and 2000 nM in [6].

In the case of `CC(C)(O)CNC(=O)Nc1ccc(C(=O)N2CCN(Cc3ccc(C(O)(C(F)(F)F)C(F)(F)F)cc3)CC2)cc1F`, the result in the data set on Rhesus monkey [9] was inactive. Besides, in the data set with Rhesus monkey [10], the outcome was Active. Moreover, the “fold change (FC)” value in the data set on Rhesus monkey [11] is on record as 4. Besides, in the data set on Cynomolgus monkey, the Activity entry is “Toxic”.

As to `O=S(=O)(c1ccccc1)N(CC(F)(F)F)c1ccc(C(O)(C(F)(F)F)C(F)(F)F)cc1` [T091317], the Activity entry with Mus musculus [12] was “Toxic”; in the data set on Mus musculus [13], “Toxic”; in the data set with Rhesus monkey [14], 25%; with Rhesus monkey [17], 25%. For the same compound, the result in the data set with Rhesus monkey [15] and in the data set with Rhesus monkey [16] was inactive.

With `CN(C)C(=O)c1ccc(N2CCC(C3CCN(C(=O)[C@](O)(c4ccccc4)C(F)(F)F)CC3)CC2)cc1Cl`, the Emax in data set [3] turned out to be 91%; in data set [5], 24%. Besides, the EC50 in data set [4] was 550 nM; in [6], 500 nM. In data set [18], the concentration in solution (solubility) was 197 µM (≈ 109 µg/mL). The figures for the efflux ratio with P-gp [19] and in the data set with P-gp [20] were 4.3 and 1.8, respectively.

Regarding `CN(C)C(=O)c1ccc(-c2cnc(N3CCN(C(=O)[C@](O)(c4ccccc4)C(F)(F)F)CC3)c(C#N)c2)cc1Cl`, the EC50 in data set [1] worked out at 41 nM; in data set [2], 8 nM; in data set [4], 7 nM; in data set [6] it was 45 nM. Further, the Emax came out at 64% in [3], 66% in data set [5], 67% in [7] and 62% in data set [8]. This compound also registered a solubility in data set [18] of 3 µM (≈ 1.72 µg/mL).
